Data on one compound can be found in ChEMBL document CHEMBL1781898, “Orally active achiral N-hydroxyformamide inhibitors of ADAM-TS4 (aggrecanase-1) and ADAM-TS5 (aggrecanase-2) for the treatment of osteoarthritis” (Bioorg Med Chem Lett, 2011).

Structures are written as SMILES.

Data set [1] concerns the target T1, A disintegrin and metalloproteinase with thrombospondin motifs 4 (Homo sapiens, UniProt O75173).
T1 sequence (O75173 whole entry): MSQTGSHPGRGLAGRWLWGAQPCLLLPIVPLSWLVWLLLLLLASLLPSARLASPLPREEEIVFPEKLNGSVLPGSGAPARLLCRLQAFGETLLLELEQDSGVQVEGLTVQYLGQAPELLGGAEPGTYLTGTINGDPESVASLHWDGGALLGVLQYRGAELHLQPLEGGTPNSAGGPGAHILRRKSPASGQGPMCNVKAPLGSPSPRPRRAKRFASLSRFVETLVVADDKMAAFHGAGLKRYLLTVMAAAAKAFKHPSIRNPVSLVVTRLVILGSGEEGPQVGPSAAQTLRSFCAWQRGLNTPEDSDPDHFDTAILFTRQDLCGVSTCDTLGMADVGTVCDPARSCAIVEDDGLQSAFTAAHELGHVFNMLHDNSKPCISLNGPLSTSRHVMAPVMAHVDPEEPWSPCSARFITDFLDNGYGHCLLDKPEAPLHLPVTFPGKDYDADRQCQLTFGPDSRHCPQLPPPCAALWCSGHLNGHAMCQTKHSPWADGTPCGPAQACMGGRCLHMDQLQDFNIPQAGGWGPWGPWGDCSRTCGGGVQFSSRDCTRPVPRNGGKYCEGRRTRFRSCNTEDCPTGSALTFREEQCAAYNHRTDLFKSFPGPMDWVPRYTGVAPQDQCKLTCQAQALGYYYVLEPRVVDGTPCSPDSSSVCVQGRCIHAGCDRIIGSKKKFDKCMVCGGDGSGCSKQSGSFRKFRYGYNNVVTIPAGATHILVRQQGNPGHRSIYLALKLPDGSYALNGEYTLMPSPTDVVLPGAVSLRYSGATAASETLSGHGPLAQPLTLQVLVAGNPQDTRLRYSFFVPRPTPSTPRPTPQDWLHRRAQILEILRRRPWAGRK
As to the kind of experiment: Inhibition of ADAMTS-4 assessed as substrate cleavage after 16 hrs by fluorescence assay. The method, boiled down: (§1)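 Enzyme inhibition IC50s derived from at least six measurements, standard errors normally <5% within an assay; a standard compound run to keep assay-to-assay variability within twofold.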

A further data set deals with T2, Interstitial collagenase (Homo sapiens, UniProt P03956).
T2 sequence (P03956 whole entry): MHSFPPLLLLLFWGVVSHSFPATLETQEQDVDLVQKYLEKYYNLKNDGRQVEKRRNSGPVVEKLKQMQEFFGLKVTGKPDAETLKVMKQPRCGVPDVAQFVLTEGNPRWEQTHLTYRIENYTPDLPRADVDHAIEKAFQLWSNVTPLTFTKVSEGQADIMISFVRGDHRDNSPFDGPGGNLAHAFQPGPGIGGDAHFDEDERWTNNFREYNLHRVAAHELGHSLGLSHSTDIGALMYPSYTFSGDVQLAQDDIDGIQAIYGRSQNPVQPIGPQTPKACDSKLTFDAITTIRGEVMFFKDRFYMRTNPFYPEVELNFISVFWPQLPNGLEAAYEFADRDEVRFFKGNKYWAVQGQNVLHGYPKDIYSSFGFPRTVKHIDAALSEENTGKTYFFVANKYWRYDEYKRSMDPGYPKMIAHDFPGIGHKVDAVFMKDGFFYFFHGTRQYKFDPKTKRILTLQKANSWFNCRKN
As to the kind of experiment: Inhibition of recombinant human MMP-1 assessed as substrate cleavage after 20 hrs by fluorescence assay. The method, boiled down:
as §1

Data set [2] deals with 72 kDa type IV collagenase (Homo sapiens, UniProt P08253). As to the kind of experiment: Inhibition of recombinant human MMP-2 assessed as substrate cleavage after 20 hrs by fluorescence assay. The method, boiled down: as §1
For data set [3], the target named is Matrix metalloproteinase-9 (Homo sapiens, UniProt P14780). As to the kind of experiment: Inhibition of recombinant human MMP-9 assessed as substrate cleavage after 20 hrs by fluorescence assay. The method, boiled down:
as §1

The nature of data set [4]: Clearance in rat at 2 mg/kg, iv. The format is ADME, organism-based. On the set-up: dose 2 mg/kg, route intravenous. To be noted: in vivo. The method, boiled down: (§2)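 Rat iv PK: 2 mg/kg iv, n = 2 animals; clearance, half-life and Vdss determined.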
A short description of data set [5]: Half life in rat at 2 mg/kg, iv. Also noted: dose 2 mg/kg, route intravenous. In kind it is ADME, organism-based. To be noted: in vivo. The method, boiled down: as §2
Data set [6] is described as follows: Lipophilicity, log D of the compound. The note with it: octanol/water. In kind it is physicochemical.
Data set [7] is described as follows: Thermodynamic solubility of the compound in phosphate buffer at pH 7.4 after 24 hrs. The format is physicochemical. The note with it: read-out: Therm_solubility.
Data set [8] can be described thus: Free drug level in human. In kind it is ADME, organism-based. To be noted: in vivo.
Data set [9] can be described thus: Clearance in mouse. The format is ADME, organism-based. The note with it: in vivo.
Data set [10] in a line: Half life in mouse. The format is ADME, organism-based. To be noted: in vivo.
Data set [11] is described as follows: Volume of distribution at steady state in mouse. In kind it is ADME, organism-based. The note with it: in vivo, read-out: Vdss.
A short description of data set [12]: Volume of distribution at steady state in rat at 2 mg/kg, iv and 3 to 10 mg/kg, po. In kind it is ADME, organism-based. To be noted: in vivo, read-out: Vdss.
Data set [13] in a line: Clearance in dog at 1 mg/kg, iv and 1 mg/kg, po. In kind it is ADME, organism-based, Canis lupus familiaris. To be noted: in vivo.
The nature of data set [14]: Oral bioavailability in mouse. In kind it is ADME, organism-based. The note with it: in vivo.
Data set [15] in a line: Oral bioavailability in dog. The format is ADME, organism-based, Canis lupus familiaris. The note with it: in vivo.
A short description of data set [16]: Inhibition of aggrecanase activity in human late stage diseased osteoarthritis cartilage explant assessed as inhibition of aggrecan degradation measuring ARGSVIL neo-peptide release.
Data set [17] in a line: Inhibition of aggrecanase activity in IL-1-stimulated human osteoarthritis cartilage explant assessed as inhibition of aggrecan degradation measuring ARGSVIL neo-peptide release.
Data set [18] can be described thus: Absolute bioavailability in mouse. The format is ADME, organism-based. The note with it: in vivo.
Data set [19] in a line: Absolute bioavailability in dog. In kind it is ADME, organism-based, Canis lupus familiaris. To be noted: in vivo.
A further data set has as its target Cytochrome P450 2D6 (Homo sapiens, UniProt P10635). The experiment in a line: Inhibition of CYP2D6. The format is ADME. The method, boiled down:
(§3)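 Inhibition of cytochrome P450 isoforms 1A2, 2C9, 2C19, 2D6 and 3A4, reported as pIC50.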

A further data set addresses Cytochrome P450 2C19 (Homo sapiens, UniProt P33261). As to the kind of experiment: Inhibition of CYP2C19. The format is ADME. The method, boiled down: as §3

Chain of 72 kDa type IV collagenase (P08253 whole entry): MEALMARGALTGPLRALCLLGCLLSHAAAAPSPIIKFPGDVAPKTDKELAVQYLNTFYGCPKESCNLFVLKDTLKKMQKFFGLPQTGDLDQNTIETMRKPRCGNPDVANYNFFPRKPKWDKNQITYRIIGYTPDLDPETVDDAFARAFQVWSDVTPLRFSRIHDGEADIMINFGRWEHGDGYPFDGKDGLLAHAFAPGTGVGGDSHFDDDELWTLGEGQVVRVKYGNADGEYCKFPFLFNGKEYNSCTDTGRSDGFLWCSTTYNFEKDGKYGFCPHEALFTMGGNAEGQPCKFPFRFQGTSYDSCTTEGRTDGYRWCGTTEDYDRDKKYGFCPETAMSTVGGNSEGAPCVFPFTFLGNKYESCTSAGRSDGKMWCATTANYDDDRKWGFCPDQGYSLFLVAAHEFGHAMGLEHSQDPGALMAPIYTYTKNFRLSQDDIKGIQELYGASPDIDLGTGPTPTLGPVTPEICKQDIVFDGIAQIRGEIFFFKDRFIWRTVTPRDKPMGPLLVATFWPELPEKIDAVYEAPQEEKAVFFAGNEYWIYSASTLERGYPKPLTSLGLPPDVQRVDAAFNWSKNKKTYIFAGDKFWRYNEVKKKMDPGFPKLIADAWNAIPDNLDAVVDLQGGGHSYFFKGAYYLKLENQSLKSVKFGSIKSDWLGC
Chain of Matrix metalloproteinase-9 (P14780 whole entry): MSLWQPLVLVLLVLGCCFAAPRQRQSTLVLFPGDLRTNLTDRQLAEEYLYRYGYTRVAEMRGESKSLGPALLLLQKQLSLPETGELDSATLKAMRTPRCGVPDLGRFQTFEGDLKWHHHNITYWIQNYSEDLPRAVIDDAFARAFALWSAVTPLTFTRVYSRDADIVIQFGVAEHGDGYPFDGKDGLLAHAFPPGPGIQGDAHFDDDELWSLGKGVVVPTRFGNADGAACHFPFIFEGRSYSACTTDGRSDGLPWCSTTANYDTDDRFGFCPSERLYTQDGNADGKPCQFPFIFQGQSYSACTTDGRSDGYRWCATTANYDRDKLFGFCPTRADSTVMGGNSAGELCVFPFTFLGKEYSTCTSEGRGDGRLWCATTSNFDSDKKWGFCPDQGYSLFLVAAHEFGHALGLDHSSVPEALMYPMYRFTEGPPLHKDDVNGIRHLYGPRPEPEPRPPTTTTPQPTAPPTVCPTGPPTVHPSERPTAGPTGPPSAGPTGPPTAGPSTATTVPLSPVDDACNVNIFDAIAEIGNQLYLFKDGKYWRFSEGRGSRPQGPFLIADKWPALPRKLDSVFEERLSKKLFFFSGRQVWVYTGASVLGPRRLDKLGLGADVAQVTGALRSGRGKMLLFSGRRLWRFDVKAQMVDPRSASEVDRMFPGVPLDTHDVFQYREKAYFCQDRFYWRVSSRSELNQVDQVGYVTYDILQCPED
Chain of Cytochrome P450 2D6 (P10635 whole entry, canonical isoform): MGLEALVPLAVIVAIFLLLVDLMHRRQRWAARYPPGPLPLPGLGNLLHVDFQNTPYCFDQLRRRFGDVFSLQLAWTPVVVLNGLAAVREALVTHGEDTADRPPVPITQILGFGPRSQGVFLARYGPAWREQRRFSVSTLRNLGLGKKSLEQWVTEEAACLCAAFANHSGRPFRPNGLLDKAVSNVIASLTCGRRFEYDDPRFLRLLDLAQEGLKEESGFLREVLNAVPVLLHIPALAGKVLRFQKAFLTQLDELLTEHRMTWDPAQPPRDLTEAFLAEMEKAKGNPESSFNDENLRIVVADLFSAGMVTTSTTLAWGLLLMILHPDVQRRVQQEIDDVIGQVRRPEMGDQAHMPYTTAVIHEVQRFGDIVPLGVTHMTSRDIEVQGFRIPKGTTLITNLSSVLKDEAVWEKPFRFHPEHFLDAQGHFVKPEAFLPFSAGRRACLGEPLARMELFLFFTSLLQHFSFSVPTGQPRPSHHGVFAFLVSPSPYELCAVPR
Chain of Cytochrome P450 2C19 (P33261 whole entry): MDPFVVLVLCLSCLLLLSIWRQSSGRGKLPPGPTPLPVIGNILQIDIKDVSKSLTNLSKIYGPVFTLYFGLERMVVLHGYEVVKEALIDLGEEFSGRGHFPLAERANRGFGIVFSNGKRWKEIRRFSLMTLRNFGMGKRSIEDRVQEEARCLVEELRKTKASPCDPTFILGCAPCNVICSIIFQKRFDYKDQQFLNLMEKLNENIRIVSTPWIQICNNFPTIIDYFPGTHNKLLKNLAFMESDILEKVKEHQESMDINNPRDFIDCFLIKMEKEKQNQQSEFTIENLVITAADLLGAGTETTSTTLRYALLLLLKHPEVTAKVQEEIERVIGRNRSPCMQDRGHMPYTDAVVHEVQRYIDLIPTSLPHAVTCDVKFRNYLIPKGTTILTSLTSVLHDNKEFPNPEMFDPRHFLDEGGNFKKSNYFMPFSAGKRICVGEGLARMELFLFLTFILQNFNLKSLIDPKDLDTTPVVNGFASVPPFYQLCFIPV

Consider `Cc1noc(C)c1CCC1CCN(S(=O)(=O)CC2(N(O)C=O)CCOCC2)CC1`, for which the IC50 (commonly the concentration that inhibits the measured activity by half) was 0.026 µM in data set [1]; over 10 µM at Interstitial collagenase; over 23 µM in [2]; over 25 µM in data set [3]; 0.15 µM in data set [16]; 0.12 µM in data set [17]. In addition, the clearance worked out at 24 mL/min/kg in [4], 30 mL/min/kg in [9] and 13 mL/min/kg in data set [13]. Also, the half-life (usually the time in which the quantity being followed falls by half) in data set [5] was 8.9 h; in data set [10], 2.6 h. For the same compound, the logD – broadly, the decadic logarithm of the distribution of all forms, ionised or not, between an organic phase and buffer at a given pH – in data set [6] came out at 0.9. Further, the solubility thermodynamic at 24 h in data set [7] was over 1000 µM. In addition, the fraction unbound (in general, free concentration divided by total concentration) in data set [8] was over 0.5. The Vd in [11] was 2.5 L/kg; in data set [12] it was 3 L/kg. For the same compound, the bioavailability (as a rule, the share of a dose that reaches the circulation, judged against a reference dose that is usually intravenous) in data set [14] amounted to 54%; in data set [15], 52%; in [18], 54%; in [19] it was 52%. Moreover, the “inhibition (INH)” value against Cytochrome P450 2D6 and on Cytochrome P450 2C19 was “Not Active” throughout.
